Entries after “also recorded” stand apart in the source; their conditions may differ. Structures can show the parent of a compound that is named as a salt. Where two headings read alike, the source gives them in different places.
What was measured:
Sm.5HTRL [1] = biological target: T1, Sm.5HTRL (Schistosoma mansoni, UniProt A0A173FEI8); test: Sm.5HTRL cAMP luminescence; format: cell-based; conditions: for Emax: read-out: Sm.5HTRL Emax (normalized to 5-HT)
T1 sequence (A0A173FEI8 1-547): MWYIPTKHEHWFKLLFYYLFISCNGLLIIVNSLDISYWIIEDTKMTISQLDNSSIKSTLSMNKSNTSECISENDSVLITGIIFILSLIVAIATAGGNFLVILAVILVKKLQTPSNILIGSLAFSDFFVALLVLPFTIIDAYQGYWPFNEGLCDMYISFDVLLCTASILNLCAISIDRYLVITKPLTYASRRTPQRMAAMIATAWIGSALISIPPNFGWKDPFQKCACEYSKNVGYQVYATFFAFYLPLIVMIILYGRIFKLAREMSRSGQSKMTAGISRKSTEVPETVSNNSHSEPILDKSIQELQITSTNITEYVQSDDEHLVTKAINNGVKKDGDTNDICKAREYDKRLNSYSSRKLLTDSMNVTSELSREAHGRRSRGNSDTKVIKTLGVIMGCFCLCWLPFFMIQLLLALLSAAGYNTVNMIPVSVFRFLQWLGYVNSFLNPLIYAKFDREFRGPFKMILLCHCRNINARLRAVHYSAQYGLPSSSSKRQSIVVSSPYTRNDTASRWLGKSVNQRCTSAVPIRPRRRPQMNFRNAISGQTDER
How it was run: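 HEK-293 cells stably carrying the GloSensor-22F cAMP reporter and codon-optimised Sm.5HTRL (pcDNA3.1), selected with hygromycin (200 μg/mL) and G418 (400 μg/mL), plated 2.5x10^4 cells/well the day before. Assay buffer was HBSS/HEPES (20 mM, pH 7.4), 0.1% BSA, D-luciferin 1 mg/mL. Cells were equilibrated 1 h at room temperature, then IBMX 200 μM for 30 min. Luminescence was read 45 min after test compound; Emax was taken relative to 5-HT.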

adult S. mansoni [2] = test: Adult schistosome mobility assay, agonist; set-up: species or system Schistosoma mansoni; conditions: adult male worms ex vivo; for increase in worm movement: 5 min incubation
How it was run: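 Adult worms came from female Swiss Webster mice 49 days after infection with NMRI-strain cercariae. They were washed in RPMI 1640 with HEPES 25 mM, 5% heat-inactivated FBS and pen-strep, then cultured overnight at 37 °C/5% CO2. Males (4–5/well, 3 mL) were exposed to test compound for 5 min. Movement was filmed for 1 min at 4 frames/s and quantified by image analysis; mean ± standard error, ≥3 independent experiments.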

[3] = system: mammalian 5-HT7 receptors; conditions: cited from earlier work
human 5-HT7 receptor = conditions: ref Plassat et al., 1993; cited from earlier work
Sm.5HTRL [4] = biological target: T1, Sm.5HTRL; test: Sm.5HTRL cAMP luminescence; format: cell-based; conditions: for antagonist activity at Sm.5HTRL (in words): inhibition of 5-HT response, test compound up to 50 μM
How it was run: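 Sm.5HTRL/GloSensor-22F stable HEK-293 cells, 2.5x10^4/well, in HBSS/HEPES (20 mM, pH 7.4), 0.1% BSA, 1 mg/mL D-luciferin. After 1 h at room temperature, IBMX 200 μM was added for 30 min. Test compound was added and read 45 min, then 500 nM serotonin was added and luminescence read another 45 min. IC50 came from concentration-inhibition curves; Ki was estimated by Cheng-Prusoff.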

Sm.5HTRL [5] = biological target: T1, Sm.5HTRL; conditions: ref Chan et al., cited from earlier work
adult S. mansoni [6] = conditions: previous work; ref Chan et al., 2016c; cited from earlier work
adult S. mansoni [7] = test: Adult schistosome mobility assay, antagonist; set-up: species or system Schistosoma mansoni; conditions: for inhibition of 5-HT evoked movement (in words): concentrations as high as 50 μM, serotonin 200 μM; for concentration inhibiting 5-HT evoked movement: 1 h incubation, then serotonin 200 μM
How it was run: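 Adult worms were recovered 49 days after cercarial infection of female Swiss Webster mice (NMRI strain parasite). They were kept overnight at 37 °C/5% CO2 in RPMI 1640 with HEPES 25 mM, 5% heat-inactivated FBS and pen-strep. Males (4–5/well) were incubated 1 h in test compound, then serotonin 200 μM was added. One-minute videos at 4 frames/s were analysed for movement; mean ± standard error, ≥3 independent experiments.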

[8] = system: HEK-293 cells expressing the GloSensor-22F reporter alone; test: Counter-screen on parental GloSensor-22F cell line lacking Sm.5HTRL; format: cell-based; conditions: agonists at 10 μM
How it was run: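 Counter-screen used HEK-293 cells stably expressing the GloSensor-22F cAMP reporter without Sm.5HTRL, plated 2.5x10^4 cells/well the day before. Assay buffer was HBSS/HEPES (20 mM, pH 7.4), 0.1% BSA, 1 mg/mL D-luciferin. Cells were equilibrated 1 h at room temperature, then IBMX 200 μM added for 30 min. Test compound was added and luminescence read for 45 min.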

[9] = ref Bard et al., 1993, Shen et al.
[10] = pKi, estimated using the Cheng-Prusoff equation, inhibition of 500 nM 5-HT

NCCc1c[nH]c2ccc(Br)cc12 [5-Bromotryptamine]
agonist activity at Sm.5HTRL (in words) (Sm.5HTRL [1]): partial agonist activity

NCCc1c[nH]c2ccc(C(N)=O)cc12 [5-Carboxamidotryptamine]
effect on worm movement (in words) (adult S. mansoni [2]): did not stimulate movement | agonist activity at Sm.5HTRL (in words) (Sm.5HTRL [1]; listed as 5-CT): inactive | activity at mammalian 5-HT7 receptors (in words) [3, 9]: potent full agonists | activity at human 5-HT7 receptor (in words) (human 5-HT7 receptor): full agonists

C=CCN(CC=C)CCc1c[nH]c2ccc(OC)cc12 [5-MeO-DALT, N,N-diallyl-5-methoxytryptamine]
agonist activity at Sm.5HTRL (in words) (Sm.5HTRL [1]): inactive

COc1ccc2[nH]cc(CCN(C)C)c2c1 [5-MeO-DMT, 5-methoxy-N,N-dimethyltryptamine]
agonist activity at Sm.5HTRL (in words) (Sm.5HTRL [1]): inactive

COc1ccc2[nH]cc(CCN)c2c1 [5-methoxytryptamine]
effect on worm movement (in words) (adult S. mansoni [2]): stimulated movement | effect on worm movement (in words) (adult S. mansoni [2]; listed as 5-MeOT): potently stimulated movement | agonist activity at Sm.5HTRL (in words) (Sm.5HTRL [1]; listed as 5-MeOT): inactive; also recorded: did not potently activate | activity at mammalian 5-HT7 receptors (in words) [3, 9]: potent full agonists | activity at human 5-HT7 receptor (in words) (human 5-HT7 receptor): full agonists

Cc1ccc2[nH]cc(CCN)c2c1 [5-methyltryptamine]
effect on worm movement (in words) (adult S. mansoni [2]): stimulated movement, but only at high concentrations in the hundreds of micromolar | agonist activity at Sm.5HTRL (in words) (Sm.5HTRL [1]): partial agonist activity

CCCN1CCc2cccc3c2[C@H]1Cc1ccc2c(c1-3)OCO2 [(-)-MDO-NPA hydrochloride]
Ki (Sm.5HTRL [4]; [10]): 100 nM

COc1cc2c(cc1O)C[C@H]1c3c(cc(O)c(OC)c3-2)CCN1C [Boldine]
activity at Sm.5HTRL (in words) (Sm.5HTRL [5]; 2016a): Sm.5HTRL antagonists | antagonist activity at Sm.5HTRL (in words) (Sm.5HTRL [4]): potent antagonists

CN(C)CCc1c[nH]c2ccc(O)cc12 [Bufotenine]
EC50 (Sm.5HTRL [1]): 2400 ± 200 nM | Emax (Sm.5HTRL [1]): 99 ± 34%

COc1ccc2c(c1OC)CN1CCc3cc4c(cc3[C@@H]1C2)OCO4 [Canadine]
antagonist activity at Sm.5HTRL (in words) (Sm.5HTRL [4]): loss of activity; also recorded: inactive

COc1cc2c(cc1OC)C1Cc3ccc(OC)c(OC)c3CN1CC2 (stereo not drawn) [D,L Rotundine]
activity at Sm.5HTRL (in words) (Sm.5HTRL [5]; 2016c, listed as D/L-rotundine): antagonist | activity at Sm.5HTRL (in words) (Sm.5HTRL [5]; 2016c, listed as rotundine): potent antagonists | Ki (Sm.5HTRL [4]): 63.1 nM | effect on movement of adult worms (in words) (adult S. mansoni [6]): inhibited movement of adult worms

COc1cc2c(cc1OC)[C@H]1Cc3ccc(OC)c(OC)c3CN1CC2 [D-Rotundine]
antagonist activity at Sm.5HTRL (in words) (Sm.5HTRL [4]): inactive | inhibition of 5-HT evoked movement (in words) (adult S. mansoni [7]): no inhibition

COc1cc2c(cc1OC)-c1c(OC)c(OC)cc3c1[C@H](C2)N(C)CC3 [D-glaucine]
activity at Sm.5HTRL (in words) (Sm.5HTRL [5]; 2016a): Sm.5HTRL antagonists | antagonist activity at Sm.5HTRL (in words) (Sm.5HTRL [4]): potent antagonists | Ki (Sm.5HTRL [4]; [10]): 158 nM

CN(C)CCc1c[nH]c2ccccc12 [DMT, N,N-Dimethyltryptamine]
effect on worm movement (in words) (adult S. mansoni [2]): no effect on worm movement | agonist activity at Sm.5HTRL (in words) (Sm.5HTRL [1]): inactive

COc1cc2cc3c4c(cc(OC)c(OC)c4c2cc1OC)CCN3C [Dehydroglaucine]
antagonist activity at Sm.5HTRL (in words) (Sm.5HTRL [4]): inactive

COc1cc2c3c(c1OC)-c1ccccc1C[C@H]3N(C)CC2 [L-Nuciferine]
activity at Sm.5HTRL (in words) (Sm.5HTRL [5]; 2016a): potent antagonists; also recorded: Sm.5HTRL antagonists | antagonist activity at Sm.5HTRL (in words) (Sm.5HTRL [4]): potent antagonists | Ki (Sm.5HTRL [4]; [10]): 79.4 nM

COc1cc2c(cc1OC)[C@@H]1Cc3ccc(OC)c(OC)c3CN1CC2 [L-Rotundine]
antagonist activity at Sm.5HTRL (in words) (Sm.5HTRL [4]): active | concentration inhibiting 5-HT evoked movement (adult S. mansoni [7]): ≥ 1 µM

COc1ccc(CC2c3cc(OC)c(OC)cc3CCN2C)cc1OC (stereo not drawn) [Laudanosine]
antagonist activity at Sm.5HTRL (in words) (Sm.5HTRL [4]): None of these showed any inhibition

CNCCc1c[nH]c2ccccc12 [N-Methyltryptamine]
agonist activity at Sm.5HTRL (in words) (Sm.5HTRL [1]): inactive

CNCCc1c[nH]c2ccc(O)cc12 [N-methylserotonin]
effect on worm movement (in words) (adult S. mansoni [2]): full agonist | increase in worm movement (adult S. mansoni [2]): 252 ± 9% | EC50 (Sm.5HTRL [1]): 154 ± 11 nM | Emax (Sm.5HTRL [1]): 113 ± 28% | activity at mammalian 5-HT7 receptors (in words) ([3]; ref Powell et al., 2008): full agonist

COc1cc2c(cc1OC)-c1cc3ccc(OC)c(OC)c3c[n+]1CC2 [Palmatine]
antagonist activity at Sm.5HTRL (in words) (Sm.5HTRL [4]): inactive | inhibition of 5-HT evoked movement (in words) (adult S. mansoni [7]): no inhibition

COc1ccc(C(=O)c2nccc3cc(OC)c(OC)cc23)cc1OC [Papaveraldine]
antagonist activity at Sm.5HTRL (in words) (Sm.5HTRL [4]): None of these showed any inhibition

COc1ccc(Cc2nccc3cc(OC)c(OC)cc23)cc1OC [Papaverine]
antagonist activity at Sm.5HTRL (in words) (Sm.5HTRL [4]): None of these showed any inhibition

CC1CCN(CC[C@H]2CCCN2S(=O)(=O)c2cccc(O)c2)CC1 [SB-269970]
activity at Sm.5HTRL (in words) (Sm.5HTRL [5]; 2016c): inactive

NCCc1c[nH]c2ccc(O)cc12 [Serotonin]
increase in worm movement (adult S. mansoni [2]): 224 ± 17% | EC50 (Sm.5HTRL [1]): 94 ± 18 nM | activity in cells expressing the GloSensor-22F reporter alone (in words) [8]: not observed

c1cc2c(c3c1CC1c4cc5c(cc4CCN1C3)OCO5)OCO2 (stereo not drawn) [Tetrahydrocoptisine]
antagonist activity at Sm.5HTRL (in words) (Sm.5HTRL [4]): loss of activity | antagonist activity at Sm.5HTRL (in words) (Sm.5HTRL [4]; listed as tetrahydrocopsitine): inactive

NCCc1c[nH]c2ccccc12 [Tryptamine]
agonist activity at Sm.5HTRL (in words) (Sm.5HTRL [1]): negligible activity

COc1cc2c3c(c1O)-c1ccccc1CC3N(C)CC2 (stereo not drawn) [compound 785177]
concentration inhibiting 5-HT evoked movement (adult S. mansoni [7]): 1 to 10 µM

COc1cc2c(cc1OC)CN1CCc3cc(OC)c(OC)cc3[C@@H]1C2 [d-Xylopinine]
antagonist activity at Sm.5HTRL (in words) (Sm.5HTRL [4]): decreased potency | times less potent than rotundine at Sm.5HTRL (Sm.5HTRL [4]; relative to rotundine): ~10

COc1cc2c3c(cc4ccccc4c3c1OC)N(C)CC2 [dehydronuciferine]
antagonist activity at Sm.5HTRL (in words) (Sm.5HTRL [4]): inactive

COc1cc2c3c(c1OC)-c1cc4c(cc1CC3N(C)CC2)OCO4 (stereo not drawn) [nantenine]
antagonist activity at Sm.5HTRL (in words) (Sm.5HTRL [4]): potent antagonists
